Screens (PubChem)
LMPTP block: blocks human LMPTP phosphatase | recombinant LMPTP-A, OMFP fluorogenic substrate, fluorescence intensity | inhibition, % at 20 µM | 360,000 compounds, 0.22% hits | AID 651560;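 active = compounds that cut the enzyme signal by at least half of the control window in the single-dose screen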;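 also: plate controls were DMSO wells with enzyme plus substrate for no effect and substrate without enzyme for full effect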
Target sequence (P24666 whole entry, looked up): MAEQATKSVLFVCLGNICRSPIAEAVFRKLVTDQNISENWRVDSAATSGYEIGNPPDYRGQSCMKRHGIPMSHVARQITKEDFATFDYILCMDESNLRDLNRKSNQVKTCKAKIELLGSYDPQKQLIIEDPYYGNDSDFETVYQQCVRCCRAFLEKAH
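Assay system: LMPTP-A, protein tyrosine phosphatase of low molecular weight / Medium: pH 6.0 Bis-Tris buffer with DTT and Triton X-100 / Schedule: 50 min enzyme reaction at room temperature, protected from light / Measured by: endpoint fluorescence intensity from OMFP dephosphorylation / Read-out basis: % inhibition relative to no-enzyme and uninhibited control wells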
Scp1 inh: blocks human Scp-1 phosphatase activity; Recombinant Scp1, phosphopeptide, malachite green phosphate absorbance; 340,000 compounds, 0.88% hits; Q9GZU7; inhibition, % at 20 µM;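 active = inhibition above about 50% at 20 µM, limit read from the data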;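 also: plate controls were DMSO wells with enzyme for no effect and wells lacking enzyme for full effect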
Target sequence (Q9GZU7 76-261 limits assumed): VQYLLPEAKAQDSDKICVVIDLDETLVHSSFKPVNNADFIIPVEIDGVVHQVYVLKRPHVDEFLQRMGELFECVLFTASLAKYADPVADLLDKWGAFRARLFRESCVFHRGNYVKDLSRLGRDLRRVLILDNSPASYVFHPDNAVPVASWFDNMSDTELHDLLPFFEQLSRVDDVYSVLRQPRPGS
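Material – SCP-1 phosphatase catalytic domain, residues 76-261 · Buffer or medium – Acidic Tris acetate buffer with magnesium and detergent · Also added – Phospho 17-mer peptide substrate · Compound – single 20 µM dose, 1% DMSO · Times – 45 min room-temperature reaction, 5 min colour, 30 min stabiliser · Technique – Phosphate-binding colour reagent, absorbance read at 630 nm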
STEP block: blocks human striatal-enriched tyrosine phosphatase. inhibition, % at 20 µM. recombinant STEP, OMFP fluorogenic substrate, fluorescence. AID 588621. 360,000 compounds, 0.25% hits. P54829;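 active = inhibition at 20 µM, scaled per plate between control wells, above about 37%, limit read from the data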;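 also: 0% = DMSO with enzyme and substrate and 100% = substrate only without enzyme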
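Material: STEP (striatal-enriched tyrosine phosphatase) enzyme, cell-free | Medium: 50 mM Bis-Tris pH 6.0 with 2.5 mM DTT and 0.005% Tween 20 | Read-out: Percent inhibition scaled to no-enzyme and uninhibited-enzyme controls, plate-pattern corrected | Signal: Fluorescence read at 480 nm ex / 540 nm em | Times: 20 min reaction, room temperature, in the dark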
DNMT1 inh: blocks human DNA methyltransferase DNMT1; DNMT1 molecular beacon, Hinp1I cleavage, fluorescence; inhibition (reported as % activation of signal), % at 10 µM; 360,000 compounds, 0.83% hits; AID 588458; in the data active = inhibition above about 50%
SUMO1-SIM PPI: alters human SUMO1 binding to SIM partners | P63165 | SUMO1 binding to a labelled peptide, TR-FRET, 1 h | inhibition, % at 20 µM | 360,000 compounds, 0.33% hits | AID 602429; in the data active = inhibition above about 37%
Target sequence (P63165 whole entry, looked up): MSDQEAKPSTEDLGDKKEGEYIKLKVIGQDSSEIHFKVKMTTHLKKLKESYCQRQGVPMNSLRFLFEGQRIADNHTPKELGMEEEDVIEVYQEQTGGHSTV
DNMT1 interf DR: beacon fluorescence artifact, dose response counter-screen; shares compounds with DNMT1 inh; molecular beacon fluorescence, spectral interference counter-screen; IC50, µM; 200 tested, under 10 active; call rule not given here
DNMT1 inh conf: DNMT1 inhibition confirmation, single concentration | DNMT1 molecular beacon HinP1I cleavage, fluorescence | shares compounds with DNMT1 inh | inhibition, % at 10 µM | 2,300 compounds, 8% hits;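 active = average inhibition of at least 30% in the single-concentration confirmation test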
Beacon interf: shows spectral interference in the DNMT1 beacon assay | shares compounds with DNMT1 inh | DNMT1 molecular beacon spectral interference counterscreen, fluorescence 485/520 | activation (fluorescence interference), % at 10 µM | 2,300 compounds, 1% hits;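 active = activation of at least 30% at 10 µM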;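 also: DNMT1 catalytic domain with a HinP1I cleavage step and a FAM/dabcyl DNA beacon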
Numbers without * were called inactive; nt = no result shown. A selection: hits, their analogues and other compounds. The true share with any hit is near 1.7%.

SMILES | LMPTP block | Scp1 inh | STEP block | DNMT1 inh | SUMO1-SIM PPI | DNMT1 inh conf | Beacon interf | others
CC1(C)CC(NC(=O)c2ccccc2)CC(C)(C)N1 | 0 | 0 | 0 | 101* | 3 | -1 | 1
O=C(NCCc1cnn(-c2ccccc2)c1)c1cc(COc2c(F)cccc2F)on1 | 1 | -8 | 2 | 1 | 0 | nt | nt
O=C1C(Cl)=C(N2CCCCCC2)C(=O)N1c1ccc(Cl)cc1 | 2 | -5 | 20 | 1 | -21 | nt | nt
Cc1ccc(S(=O)(=O)N(C)C)cc1NC(=O)c1cc(-c2ccco2)nc2ccccc12 | 2 | 19 | -4 | 6 | -7 | nt | nt
Cc1ccc(C(CCN(Cc2ccccc2)C(=O)c2ccco2)c2ccco2)cc1 (stereo unspecified) | 5 | 10 | 2 | 56* | 3 | 17 | -1
Cc1cc(C)c2c(N)c3ccccc3nc2n1 | 10 | -7 | 1 | 67* | -25 | 26 | 4
CCc1[nH]c(C(=O)O)c(C)c1C(=O)OC | 0 | -1 | -2 | 0 | -2 | nt | nt
CN(CC(=O)NCc1ccc(F)cc1)S(=O)(=O)c1ccc(Br)s1 | 0 | -5 | 0 | 0 | -5 | nt | nt
O=Cc1cn(-c2ccccc2)nc1-c1cc2c(ccc3ccccc32)oc1=O | 12 | -11 | 1 | 53* | -3 | 1 | -5
CCOC(=O)/C=c1\s/c(=C\c2ccc(C#N)cc2)c(=O)n1CC(=O)NCc1ccco1 | 2 | -5 | 1 | 50* | -7 | 0 | -4
Cc1ccc(NC(=O)C(=O)NN)cc1 | -2 | -4 | -3 | 75* | 5 | 3 | -1
O=C(Cc1cn2ccsc2n1)Nc1nc2c(s1)CN(Cc1ccccc1)CC2 | 61* | 22 | -1 | 56* | 17 | 0 | 3
COC(=O)c1nn(C)c(=O)[nH]c1=O | 1 | 6 | -4 | 2 | 3 | nt | nt
O=C(N/N=C/c1cn(Cc2cccc(F)c2)c2ccccc12)c1cc(O)cc(O)c1 | 43 | 77* | 98* | 93* | 53* | 121* | 0 | DNMT1 interf DR=>99
CCOc1ccc(C=NNc2ccc(S(=O)(=O)Nc3ccccc3C(=O)O)cc2[N+](=O)[O-])cc1 | 97* | 45 | 36 | 85* | 110* | 102* | -8 | DNMT1 interf DR=>99
O=C(C1=C(O)C(=O)N(c2nc3ccc(Cl)cc3s2)C1c1ccco1)c1ccco1 (stereo unspecified) | 60* | 64* | 28 | 90* | 40* | 12 | 4
O=C(Cn1nnc(-c2ccc(F)cc2)n1)NC(=O)NC1CCCCC1 | 1 | nt | -2 | -1 | -2 | nt | nt
O=C(O)CCCCC1SCC2NC(=O)NC21 (stereo unspecified) | -2 | -1 | 0 | 82* | -1 | 2 | 3
CCSc1nnc(NC(=O)C2Cc3ccccc3CN2C(=O)c2ccco2)s1 (stereo unspecified) | 3 | -2 | 1 | 53* | 20 | 4 | 0
COc1cccc(C(N)c2nc(-c3cc(F)cc(F)c3)cs2)c1 (stereo unspecified) | 0 | nt | -2 | 6 | -1 | nt | nt
CCOC(=O)c1c(C)[nH]c(C)c1C(=O)COC(=O)C1CC(=O)N(CCc2ccccc2)C1 (stereo unspecified) | -1 | 5 | -3 | 3 | 3 | nt | nt
O=C(NCC1CCCO1)c1cc(-c2ccco2)nc2ccccc12 (stereo unspecified) | 4 | 44 | 4 | 84* | -1 | 19 | 2
CC(C)CC(N)c1csc(Nc2ccc(C(=O)NCCCO)cn2)n1 (stereo unspecified) | 1 | nt | 0 | -24 | 2 | nt | nt
Cc1ccc(Nc2nc(=O)c3cc([N+](=O)[O-])ccc3s2)cc1 | 14 | 29 | 4 | 59* | -20 | 1 | -4
Cc1nn(CC(=O)Nc2ccc3c(c2)nc(CCN2CCCCC2)n3C)c(=O)c2ccccc12 | 7 | -6 | 3 | 6 | 1 | nt | nt
SMILES | LMPTP block | Scp1 inh | STEP block | DNMT1 inh | SUMO1-SIM PPI | DNMT1 inh conf | Beacon interf | others
Cc1cc(C(=O)NNC(=O)/C=C/c2ccco2)c(C)o1 | 0 | 66* | 0 | 88* | 14 | 26 | 5
COc1ccc(S(=O)(=O)NC(=O)C2(C)CCN2C(=O)CC2CC2)cc1 (stereo unspecified) | 3 | nt | 1 | -2 | 3 | nt | nt
O=C(O)C1Nc2c(Cl)cc(Cl)c(Cl)c2C2C=CCC12 (stereo unspecified) | 70* | 63* | 12 | 83* | 63* | 85* | 0 | DNMT1 interf DR=>99
Cc1ccc(NC(=O)CSc2nnc(-c3ccco3)c(-c3ccco3)n2)cc1 | 8 | 57* | 6 | 92* | 19 | 7 | 7
Oc1cccc2cc3cccc(O)c3c(O)c12 | 23 | 2 | 2 | 87* | 11 | 77* | -4 | DNMT1 interf DR=>99
COc1ccc(/C=C(\C#N)c2nc3ccc(C)cc3[nH]2)cc1Oc1ccc(C(F)(F)F)cc1[N+](=O)[O-] | -2 | -17 | -1 | 52* | -3 | 5 | -5
CCc1nnc2n1N=C(c1ccc(-c3cc(Cl)ccc3Cl)o1)CS2 | 6 | 5 | 4 | 66* | -5 | 4 | 0
Cc1cccc(C)c1-n1nnnc1C(c1ccnc2ccccc12)N1CCOCC1 (stereo unspecified) | 0 | nt | nt | nt | -1 | nt | nt
CCC1CCCCN1S(=O)(=O)c1ccc2c(c1)CCN2C(C)=O (stereo unspecified) | -1 | -8 | 3 | -1 | 1 | nt | nt
O=C(Nc1ccc(N2CCCC2)cc1)c1ccc2ccccc2c1 | 7 | -3 | 7 | 61* | 1 | 3 | 2
COc1ccc(CNc2ncnc(N)n2)cc1 | -2 | 9 | -3 | -1 | 2 | nt | nt
CSc1nnc(-c2ccco2)c(-c2ccco2)n1 | 5 | 47 | 3 | 95* | 22 | 2 | 4
COc1ccc(NC(=O)CN(c2ccccc2)S(=O)(=O)N(C)C)cc1Cl | 1 | -13 | -4 | -1 | 6 | nt | nt
COc1ccc(NC(=S)NCc2cccnc2)cc1 | -1 | 3 | 0 | 89* | 3 | 3 | 3
CCOc1cc2[nH]c(=S)n(CCC(=O)NCc3ccc(OC)cc3)c(=O)c2cc1OCC | 1 | -7 | 4 | 59* | 6 | -3 | -10
COCCCNC(=O)C[C@@H]1C[C@@]2(C(=O)OC)CCCCC=C2N(CCc2ccc(OC)c(OC)c2)C1=O | -1 | nt | nt | nt | -3 | nt | nt
O=C(CC[C@H]1O[C@@H](n2ccc(=O)[nH]c2=O)[C@H](O)[C@@H]1O)N1CCN(c2ccccn2)CC1 | 0 | nt | -3 | -1 | 2 | nt | nt
CCCCCCSc1ccc(-c2nc3ccc(Cl)cn3c2NCCCC)cc1OC | 2 | 5 | -2 | 79* | -1 | 1 | 2
